# TAAR1 agonist: human TAAR1 agonists, primary screen, Fluo-8 calcium fluorescence, CHO RD-HGA16 cells. vehicle wells 0%, saturating PEA agonist 100%. AID 624467, 2012. 0.99% of 360,000 active. activation, % at 3 µM. Trace amine-associated receptor 1 (Homo sapiens), Q96RJ0;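 active = activation above the mean activation of all test compounds in the run plus 3 SD, cut at about 38% in these data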
# Target sequence (Q96RJ0 whole entry, looked up): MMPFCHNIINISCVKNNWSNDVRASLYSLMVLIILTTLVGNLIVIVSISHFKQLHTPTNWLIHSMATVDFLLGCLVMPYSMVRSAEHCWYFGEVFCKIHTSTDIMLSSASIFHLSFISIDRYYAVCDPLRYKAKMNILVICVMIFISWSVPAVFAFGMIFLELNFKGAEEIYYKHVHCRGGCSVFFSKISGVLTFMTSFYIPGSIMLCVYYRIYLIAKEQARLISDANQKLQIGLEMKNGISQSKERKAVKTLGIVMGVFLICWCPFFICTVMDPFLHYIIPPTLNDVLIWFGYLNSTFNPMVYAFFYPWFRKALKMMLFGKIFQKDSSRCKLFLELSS
#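 Test system: RD-HGA16 (CHO) cells co-expressing Gα16 and hTAAR1; dosing: one-point dosing at 3 µM (nominal); timing: 17-24 h seeding, 75 min 37 °C dye, 30 min RT; signal: kinetic Fluo-8 calcium fluorescence; read-out basis: % activation relative to PEA EC100 response; controls: DMSO and PEA EC100; replicates: n 1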
# TAAR1 antagonist: human TAAR1 antagonists, primary screen, Fluo-8 calcium fluorescence, CHO RD-HGA16 cells; Trace amine-associated receptor 1 (Homo sapiens), Q96RJ0; antagonist; inhibition, % at 3 µM; 1.5% of 360,000 active;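 active = inhibition above a per-plate cutoff, the mean inhibition of test compounds on that plate plus 3 SD, cut at about 49% in these data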;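 note: 0% = DMSO plus EC80 beta-PEA response and 100% = DMSO alone without agonist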
#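 Test system: RD-HGA16 CHO cells with stable hTAAR1 and Gα16 / Probe or stimulus: EC80 β-phenethylamine stimulus / Times: seeding 17-24 h prior, 75-min 37 °C, 30-min RT dye loading / Detection: Fluo-8 calcium-sensitive fluorescence / Read-out basis: % inhibition scaled between DMSO and EC80 PEA controls / Repeats: singlicate, one well per test compound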
# OX1R antag-1: OX1R (HCRTR1) antagonists, primary screen, fluorescence, CHO/OX1R cells, Fluo-8 calcium, orexin A | Fluo-8 calcium fluorescence | 0.43% of 330,000 active | Orexin/Hypocretin receptor type 1 (Homo sapiens), O43613 | inhibition, % at 5 µM;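 active = inhibition above its plate's threshold, mean inhibition of all tested compounds on the plate plus 3 SD, cut at about 37% in these data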;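 note: 0% = orexin A challenge wells and 100% = SB-334867-A antagonist wells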
# CHO parental Ca: ATP-evoked calcium signal inhibitors, parental CHO, primary screen, counter-screen for OX1R antagonist project, cell-based, fluorescence, Fluo-8 calcium dye. parental CHO-K1, ATP-induced calcium, Fluo-8 fluorescence. 0.63% of 330,000 active. inhibition, % at 5.6 µM;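 active = inhibition above that plate's mean sample inhibition plus 3 SD, cut at about 26% in these data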;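 note: 0% = ATP-challenged DMSO wells and 100% = DMSO wells without ATP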
#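 material = parental CHO cells | also added = ATP as calcium-mobilizing challenge | dosing = single point at 5.6 µM | detection = intracellular calcium via Fluo-8 no-wash fluorescent dye | read-out = % inhibition | benchmarks = low control ATP plus DMSO, high control DMSO only | repeats = one well per compound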
# GPR7 antagonist: GPR7 receptor antagonists, primary screen, cell-based, fluorescence, single concentration | GPR7-expressing cells, fluorescence antagonist assay | inhibition, % at 4.4 µM | 1.1% of 290,000 active | AID 1861, 2009; in the data active = inhibition above about 16%, passing the limit was not always enough;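 note: cells stimulated with the agonist NPW; 0% = agonist with vehicle and 100% = vehicle without agonist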
# OX1R antag-2: antagonists of human orexin 1 receptor (OX1R); Orexin/Hypocretin receptor type 1 (Homo sapiens), O43613; OX1R-expressing cells, FRET antagonist read-out; inhibition, % at 6.6 µM; 1.8% of 330,000 active; in the data active = inhibition mostly above about 38%, no sharp cut-off; inactive = mostly below about 40%;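 note: 0% = agonist challenge alone and 100% = reference antagonist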
# * hit, by the source's call; . = no result given; ! = not active in a repeat. A selection: hits, their analogues and other compounds. The true share with any hit is near 4.6%.
SMILES,TAAR1 agonist,TAAR1 antagonist,OX1R antag-1,CHO parental Ca,GPR7 antagonist,OX1R antag-2
CC(=O)N[C@@H](Cc1c[nH]c2ccccc12)C(=O)OCC(=O)Nc1ccc(Cl)c(S(=O)(=O)N(C)C)c1,11,19,23,5,10,54*
S=C(NCCCc1cnc[nH]1)NCCCN(Cc1ccc(Cl)cc1)c1ccc(Br)cn1,38*,38,.,.,.,.
CCOC(=O)c1c(CSc2ccccc2)oc2ccc(O)cc12,-1,10,-1,26*,-7,24
C/C(=N\O)c1ccc(N2C(=O)C3CC=C(Cl)CC3C2=O)cc1 (stereo unspecified),7,6,-3,-10,-1,-1
CCOC(=O)Cn1c(=O)oc2cc(S(=O)(=O)NC3CCCc4ccccc43)ccc21 (stereo unspecified),2,19,-8,14,28*,8
CCn1cc(/C=C(\NC(=O)c2ccccc2OC)C(=O)NCCN2CCOCC2)c2ccccc21,13,-16,.,.,.,.
CC(=O)NC(c1cc(Cl)c2cccnc2c1O)C(C)C (stereo unspecified),19,3,-15,-8,.,0
O=C(CCCN1C(=O)/C(=C\c2cccs2)SC1=S)Nc1ccccc1O,3,38,.,.,.,.
O=c1cc(O)c2c(=O)n(-c3ccccc3)c3c(c2o1)CCCCCC3,0,6,-6,-4,3,23
Cc1nc2ccc(NS(=O)(=O)c3ccc(C)c(C)c3)cc2s1,19,12,32,55*,13,37
O=C(NCc1ccc2c(c1)OCO2)c1cc([N+](=O)[O-])ccc1N1CCCCC1,3,42,-21,-19,37*,26
CC(=O)N(C1=C(N)C(=O)c2ccccc2C1=O)c1ccccc1,0,-24,-12,-3,9,46*
O=C(NCCc1ccccc1Cl)C1CCC(=O)N(Cc2cccc(C(F)(F)F)c2)C1 (stereo unspecified),4,-3,-22,-20,-5,21
O=C(NCc1cccc(Cl)c1)c1ccc(S(=O)(=O)Nc2cccc(C(F)(F)F)c2)cc1,23,1,0,6,0,-4
NC(=O)c1ccsc1NC(=O)COC(=O)c1cc(=O)[nH]c2ccccc12,10,50*,-31,-19,.,33
Cc1ccc2c(c1)nnn2C1CCN(S(=O)(=O)c2ccc(C(=O)N3C(C)CCCC3C)cc2)CC1 (stereo unspecified),13,26,59*,56*,6,33
COc1ccc(NC(=O)COC(=O)c2c3c(nc4ccccc24)CCCC3)cc1,16,48,-14,-12,13,14
CN1CCN(c2ccccc2NC(=O)c2ccc(-c3cccc([N+](=O)[O-])c3)o2)CC1,7,27,-27,-12,-5,16
COC(=O)C(CC(C(=O)OC)C(=O)OC)C(=O)OC,18,1,-4,0,-9,20
O=C(Cc1cccs1)N[C@@H]1c2ccccc2CC[C@H]1OCc1ccccc1,-2,-5,11,-1,.,6
Cc1ccc(C(=O)N(CC(=O)NC2CCCC2)c2ccccc2C)s1,0,-7,0,-23,-4,25
O=C(O)C1CCCC[C@H]1C(=O)Nc1ncc([N+](=O)[O-])s1 (stereo partly specified),2,6,-9,-7,.,66*
COC(=O)[C@]12CCCCC=C1N(Cc1cccc3ccccc13)C(=O)[C@H](CC(=O)NCc1ccc(OC)c(OC)c1)C2,27,49*,.,.,.,.
COc1cc(/C=N/NC(=O)c2cc3c(ccc4ccccc43)o2)cc(OC)c1O,9,33,7,-9,5,53*
CC[N+](CC)(CC)CCCCOc1ccc2c(c1)C(=O)c1cc(OCCCC[N+](CC)(CC)CC)ccc1-2,0,-13,-6,-7,-14,57*
SMILES,TAAR1 agonist,TAAR1 antagonist,OX1R antag-1,CHO parental Ca,GPR7 antagonist,OX1R antag-2
O=C1c2cccc3c([N+](=O)[O-])ccc(c23)C(=O)N1c1nccs1,-3,45,20,14,4,62*
COc1ccc2cc(C(=O)C3CCCN(Cc4cnc(N5CCOCC5)s4)C3)ccc2c1 (stereo unspecified),40*,7,-22,-12,-3,34
Cc1ccc(Oc2nn[nH]n2)cc1,12,18,-9,10,11,16
CCOCC(=O)Nc1c(C(=O)Nc2ccccc2OC)oc2ccccc12,5,9,-3,-8,8,1
O=C(Nc1ccc(Cl)cc1)c1nc[nH]c1C(=O)NCCCCNC(=O)c1[nH]cnc1C(=O)Nc1ccc(Cl)cc1,13,52*,-10,13,.,6
Cc1nc2nc(C)c(CCC(=O)NC(C)c3ccc4c(c3)OCCO4)c(C)n2n1 (stereo unspecified),2,-11,-6,9,-5,12
CCOc1ccc(NC(=O)CCN2C(=O)C3CCCCC3C2=O)cc1OCC (stereo unspecified),1,5,-28,-21,.,-2
CN(C)c1cc(Nc2cccc(O)c2)c([N+](=O)[O-])c2nonc12,1,-11,-20,3,-8,64
N#CC(Cc1cccs1)c1nc2ccccc2[nH]1 (stereo unspecified),1,-3,.,.,.,.
C/C(N)=C(/C#N)C(=O)CSc1nnc(SCc2ccc(Cl)cc2)s1,4,52*!,9,25,-3,70
CCOc1c(Cl)cc(C(=O)Nc2ccccc2C(=O)O)cc1Cl,18,13,-6,-3,12,63*
COc1ccc(COc2cccnc2N)cc1,5,-5,-6,-1,20*,2
N=c1c(C(=O)NCc2ccccc2)cc2c(=O)n3ccccc3nc2n1CCCN1CCOCC1,5,-2,-12,0,.,45*
CCOc1ccc(-c2ccc(/C=C3/C(=N)N4C=CSC4=NC3=O)o2)c([N+](=O)[O-])c1,5,5,-6,-11,-10,8
CSCCC(NC(=O)c1ccc([N+](=O)[O-])cc1Cl)C(=O)OC1CCCCC1=O (stereo unspecified),1,1,-19,-10,-9,67*
COc1cccc2c1C(=O)c1c(O)c3c(c(O)c1C2=O)CC(O)(C(C)=O)CC3OC1CC(N(C)C)C(O)C(C)O1 (stereo unspecified),4,5,.,.,.,.
COc1ccc(-n2nc([N+](=O)[O-])c(=NCc3ccco3)n2O)cc1,8,4,1,7,2,43
CN(Cc1ccc(Cl)cc1)C(=O)c1ccc(S(=O)(=O)NCc2ccco2)cc1,10,15,9,-8,.,34*
CC1(C)CC(=O)C2=C(C1)N(c1ccccc1)C(N)=C(C#N)C2c1ccsc1 (stereo unspecified),5,15,-26,-21,-2,7
CCc1ccccc1NC(=O)CSc1ncn[nH]1,2,-5,1,-5,-3,1
CCOc1ccc2nc(NC(=O)CSc3nc(SC)ns3)sc2c1,0,13,3,-18,2,16

# Compound activity as filed in PubChem.
